Measured values taken from ChEMBL document CHEMBL4257478, “Design, synthesis and evaluation of (R)-3-(7-(methyl(7H-pyrrolo[2,3-d]pyrimidin-4-yl)amino)-5-azaspiro[2.4]heptan-5-yl)-3-oxopropanenitrile as a JAK1-selective inhibitor” (Medchemcomm, 2018).

Key:
Homo sapiens = organism: Homo sapiens; test: Selectivity index, ratio of IC50 for human JAK2 to IC50 for human JAK1
Outline: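 Kinase activity assays run as a commercial service at Km ATP; IC50 values fitted from concentration-response data; ratio of JAK2 to JAK1 IC50.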

[1] = Metabolic stability in human plasma assessed as parent compound remaining at 10 uM after 30 mins by LC-MS/MS method; type: ADME, cell-free; conditions: read-out: Stability
Outline: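 Human plasma spiked with test article at 10 μM and incubated at 37 °C for 0, 30 and 120 min. Acetonitrile with chlorpropamide internal standard added, sample centrifuged at 4 °C, supernatant analysed by LC-MS/MS; result given as percent remaining.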

[2] = Metabolic stability in rat plasma assessed as parent compound remaining at 10 uM after 30 mins by LC-MS/MS method; type: ADME, cell-free; conditions: read-out: Stability
Outline: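 Rat plasma spiked with test article at 10 μM and incubated at 37 °C, sampled at 0, 30 and 120 min. Acetonitrile containing chlorpropamide internal standard added, then vortexed and centrifuged at 4 °C; supernatant quantified by LC-MS/MS as % remaining. Procaine and diltiazem served as positive controls.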

[3] = Protein binding in human plasma at 10 uM after 4 hrs by rapid equilibrium dialysis method; type: ADME, cell-free; conditions: read-out: PPB (converted)
Outline: (§1)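 Rapid equilibrium dialysis of human or rat plasma dosed at 10 μM against PBS pH 7.4, 4 h at 37 °C. Plasma and buffer aliquots were matrix-matched with blank buffer or plasma, precipitated with acetonitrile containing chlorpropamide internal standard, and analysed by LC-MS/MS. Dexamethasone and warfarin served as positive controls.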

[4] = Protein binding in rat plasma at 10 uM after 4 hrs by rapid equilibrium dialysis method; type: ADME, cell-free; conditions: read-out: PPB (converted); outline: as §1
[5] = Lipophilicity, log P of the compound in neutral form; type: physicochemical; conditions: octanol/water
[6] = Metabolic stability in dog liver microsomes assessed as parent compound remaining at 1 uM preincubated for 5 mins followed by addition of NADPH regenerating system and measured after 30 mins by LC-MS/MS method; type: ADME, Canis lupus familiaris, microsome; conditions: read-out: Stability
Outline: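 Liver microsomes (0.5 mg/mL; human, dog or mouse) in 0.1 M phosphate buffer with test article at 1 μM, preincubated 5 min at 37 °C. NADPH regenerating system added, then 30 min at 37 °C. Acetonitrile with chlorpropamide internal standard added, sample centrifuged, supernatant analysed by LC-MS/MS.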

[7] = Apparent permeability across basolateral to apical side in human Caco2 cells at 25 uM measured every 15 mins for 60 mins by LC-MS/MS method; type: ADME, cell-based; conditions: Caco-2
Outline: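 Caco-2 cells were seeded at 1×10^6 per 12-well transwell and grown 3 weeks. Test article was 25 μM in HBSS transport buffer (10 mM glucose, 4 mM bicarbonate, 1 mM HEPES, pH 7.4), added to the apical or basolateral side. Incubated 60 min at 37 °C with sampling every 15 min; LC-MS/MS read-out.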

[8] = Efflux ratio of apparent permeability from basolateral to apical side over apical to basolateral side in human Caco2 cells at 25 uM; type: ADME, cell-based; conditions: Caco-2
CYP2B6 = target: T1, CYP2B6 (Homo sapiens, UniProt P20813); test: Inhibition of CYP2B6 in human liver microsomes assessed as remaining activity at 10 uM using bupropion as substrate preincubated for 5 mins followed by addition of NADPH regenerating system and measured after 15 mins by LC-MS/MS analysis relative to control; type: ADME; conditions: probe bupropion, read-out: Activity
T1 sequence (P20813 whole entry): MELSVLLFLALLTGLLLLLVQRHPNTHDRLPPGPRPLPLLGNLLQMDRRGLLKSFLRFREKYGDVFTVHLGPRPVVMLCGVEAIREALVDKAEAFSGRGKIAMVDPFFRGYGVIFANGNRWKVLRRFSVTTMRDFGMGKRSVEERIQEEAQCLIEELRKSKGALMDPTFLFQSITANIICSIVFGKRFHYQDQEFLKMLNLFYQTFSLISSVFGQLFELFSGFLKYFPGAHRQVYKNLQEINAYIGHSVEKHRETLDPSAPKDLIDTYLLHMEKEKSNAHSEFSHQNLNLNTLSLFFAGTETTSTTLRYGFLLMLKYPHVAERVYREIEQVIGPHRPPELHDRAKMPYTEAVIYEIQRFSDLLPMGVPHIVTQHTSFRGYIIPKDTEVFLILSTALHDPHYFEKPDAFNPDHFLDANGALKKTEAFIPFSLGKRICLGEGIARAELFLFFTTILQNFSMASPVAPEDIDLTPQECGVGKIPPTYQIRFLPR
Outline: (§2)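 Human liver microsomes (0.25 mg/mL) in 0.1 M phosphate buffer with test article at 0 or 10 μM and substrate cocktail, preincubated 5 min at 37 °C. Cocktail A: phenacetin 50 μM, coumarin 2.5 μM, S-mephenytoin 100 μM, dextromethorphan 5 μM, midazolam 2.5 μM. Cocktail B: bupropion 50 μM, amodiaquine 2.5 μM, tolbutamide 100 μM, chlorzoxazone 50 μM. NADPH system added, then 15 min at 37 °C; acetonitrile quench, LC-MS/MS.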

CYP2C8 = target: T2, CYP2C8 (Homo sapiens, UniProt P10632); test: Inhibition of CYP2C8 in human liver microsomes assessed as remaining activity at 10 uM preincubated for 5 mins followed by addition of NADPH regenerating system and measured after 15 mins by LC-MS/MS analysis relative to control; type: ADME; conditions: read-out: Activity
T2 sequence (P10632 whole entry): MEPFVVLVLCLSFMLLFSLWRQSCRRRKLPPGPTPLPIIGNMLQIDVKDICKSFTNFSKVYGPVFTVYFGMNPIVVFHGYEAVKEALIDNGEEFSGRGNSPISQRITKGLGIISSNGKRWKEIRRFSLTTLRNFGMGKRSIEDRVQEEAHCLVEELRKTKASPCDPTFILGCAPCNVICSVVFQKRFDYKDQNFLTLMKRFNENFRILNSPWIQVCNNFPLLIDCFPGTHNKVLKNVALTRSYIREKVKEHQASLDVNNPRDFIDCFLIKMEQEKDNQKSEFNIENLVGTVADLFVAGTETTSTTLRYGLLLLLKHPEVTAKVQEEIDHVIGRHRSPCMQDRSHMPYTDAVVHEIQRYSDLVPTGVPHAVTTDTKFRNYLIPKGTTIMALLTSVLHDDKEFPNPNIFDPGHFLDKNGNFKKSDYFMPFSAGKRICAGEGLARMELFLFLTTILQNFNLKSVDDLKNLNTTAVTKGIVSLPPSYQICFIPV

CYP2D6 = CYP2D6 (Homo sapiens, UniProt P10635); test: Inhibition of CYP2D6 in human liver microsomes assessed as remaining activity at 10 uM using dextromethorphan as substrate preincubated for 5 mins followed by addition of NADPH regenerating system and measured after 15 mins by LC-MS/MS analysis relative to control; type: ADME; conditions: probe dextromethorphan, read-out: Activity; outline: as §2
CYP2E1 = CYP2E1 (Homo sapiens, UniProt P05181); test: Inhibition of CYP2E1 in human liver microsomes assessed as remaining activity at 10 uM using chlorzoxazone as substrate preincubated for 5 mins followed by addition of NADPH regenerating system and measured after 15 mins by LC-MS/MS analysis relative to control; type: ADME; conditions: probe chlorzoxazone, read-out: Activity; outline: as §2
CYP3A4 = CYP3A4 (Homo sapiens, UniProt P08684); test: Inhibition of CYP3A4 in human liver microsomes assessed as remaining activity at 10 uM using midazolam as substrate preincubated for 5 mins followed by addition of NADPH regenerating system and measured after 15 mins by LC-MS/MS analysis relative to control; type: ADME; conditions: probe midazolam, read-out: Activity; outline: as §2
Sequence of CYP3A4 (P08684 whole entry): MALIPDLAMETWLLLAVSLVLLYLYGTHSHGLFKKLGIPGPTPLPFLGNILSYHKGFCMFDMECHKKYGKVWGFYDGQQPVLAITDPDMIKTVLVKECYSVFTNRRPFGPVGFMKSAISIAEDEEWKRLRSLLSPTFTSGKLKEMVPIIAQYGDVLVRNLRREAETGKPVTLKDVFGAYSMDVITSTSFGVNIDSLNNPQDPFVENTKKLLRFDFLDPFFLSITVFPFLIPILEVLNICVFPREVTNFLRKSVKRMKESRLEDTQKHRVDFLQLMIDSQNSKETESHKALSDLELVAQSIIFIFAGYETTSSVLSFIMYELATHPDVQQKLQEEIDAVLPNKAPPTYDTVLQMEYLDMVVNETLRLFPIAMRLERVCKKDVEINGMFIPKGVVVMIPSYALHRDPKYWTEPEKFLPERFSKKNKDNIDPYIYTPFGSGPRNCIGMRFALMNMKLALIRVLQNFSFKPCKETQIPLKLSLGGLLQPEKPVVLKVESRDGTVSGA

Sequence of CYP2D6 (P10635 whole entry): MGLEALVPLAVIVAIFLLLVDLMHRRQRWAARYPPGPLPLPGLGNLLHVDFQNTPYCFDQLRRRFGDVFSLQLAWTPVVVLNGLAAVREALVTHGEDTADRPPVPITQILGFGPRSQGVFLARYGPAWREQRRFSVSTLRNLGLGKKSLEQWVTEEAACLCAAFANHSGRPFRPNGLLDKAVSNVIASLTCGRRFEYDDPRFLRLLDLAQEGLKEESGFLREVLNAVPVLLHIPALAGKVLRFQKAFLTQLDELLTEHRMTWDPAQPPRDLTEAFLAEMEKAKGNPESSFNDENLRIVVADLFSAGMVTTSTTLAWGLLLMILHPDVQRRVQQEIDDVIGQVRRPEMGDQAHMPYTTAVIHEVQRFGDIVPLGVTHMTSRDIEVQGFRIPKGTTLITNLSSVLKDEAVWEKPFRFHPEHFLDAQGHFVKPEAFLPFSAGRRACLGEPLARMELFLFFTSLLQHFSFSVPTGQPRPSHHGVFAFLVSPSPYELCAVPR
Sequence of CYP2E1 (P05181 whole entry): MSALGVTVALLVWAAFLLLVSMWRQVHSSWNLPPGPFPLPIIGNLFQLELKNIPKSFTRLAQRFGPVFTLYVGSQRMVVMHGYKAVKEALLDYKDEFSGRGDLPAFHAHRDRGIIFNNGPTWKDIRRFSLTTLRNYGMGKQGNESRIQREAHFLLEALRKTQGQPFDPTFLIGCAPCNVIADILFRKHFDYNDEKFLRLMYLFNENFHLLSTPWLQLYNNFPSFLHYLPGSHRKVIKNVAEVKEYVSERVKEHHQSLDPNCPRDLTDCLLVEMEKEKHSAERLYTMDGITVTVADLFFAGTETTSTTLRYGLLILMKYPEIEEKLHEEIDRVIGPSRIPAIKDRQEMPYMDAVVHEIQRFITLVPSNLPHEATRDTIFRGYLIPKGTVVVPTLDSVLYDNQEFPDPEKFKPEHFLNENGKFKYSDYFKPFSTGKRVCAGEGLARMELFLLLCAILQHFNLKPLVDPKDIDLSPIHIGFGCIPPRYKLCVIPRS

Row | Ratio IC50 (Homo sapiens) | remaining at 0.5 h, 10 µM [1] [%] | remaining at 0.5 h, 10 µM [2] [%] | fraction unbound at 4 h, 10 µM [3] | fraction unbound at 4 h, 10 µM [4] | logP [5] | remaining at 0.5 h, 1 µM [6] [%] | Papp B→A at 1 h, 25 µM [7] [×10⁻⁶ cm/s] | efflux ratio at 25 µM [8] | activity at 0.25 h, 10 µM (CYP2B6) [%] | activity at 0.25 h, 10 µM (CYP2C8) [%] | activity at 0.25 h, 10 µM (CYP2D6) [%] | activity at 0.25 h, 10 µM (CYP2E1) [%] | activity at 0.25 h, 10 µM (CYP3A4) [%] | SMILES
1 | 25 | > 100 | > 100 | 0.556 | 0.505 | 2.07 | 56.1 | 25.6 | 1.01 | > 100 | > 100 | > 100 | 63.9 | 95.4 | CCS(=O)(=O)N1C[C@H](N(C)c2ncnc3[nH]ccc23)C2(CC2)C1
2 | 10 | 96.6 | > 100 | 0.126 | 0.142 | 3.69 | 5.5 | 15.7 | 1.17 | 92 | 66.2 | 90.3 | 59.8 | 33.2 | CN(c1ncnc2[nH]ccc12)[C@H]1CN(S(=O)(=O)c2cccc(C#N)c2)CC12CC2
3 | – | 95 | 98.4 | 0.702 | 0.813 | 1.69 | 99.9 | 18.5 | 2.78 | 91.5 | 81 | 91.6 | 50.3 | 89.7 | CN(c1ncnc2[nH]ccc12)[C@H]1CN(C(=O)CC#N)CC12CC2
